# Data taken from ChEMBL document CHEMBL2401735, “Synthesis and cytotoxicity of novel (thiazol-2-yl)hydrazine derivatives as promising anti-Candida agents” (Eur J Med Chem, 2013).
# Tested on: Nakaseomyces glabratus
# Experiment: Anticandida activity against Candida glabrata clinical isolate assessed as growth inhibition after 24 hrs by broth microdilution method
# Format: functional
# Settings: not given
# Procedure, shortened: (§1)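 Clinical Candida isolates subcultured for purity and optimal growth before testing; compounds dissolved in DMSO. Broth microdilution per NCCLS in Sabouraud dextrose broth, serial dilutions, inoculum about 10³/mL, with growth control and medium-only control; 24 h incubation at 37 °C. MIC is the lowest concentration giving complete visible inhibition.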
row,Compound,MIC
1,C=CCC/C(C)=N/Nc1nc(-c2ccc(OC)cc2OC)cs1,128 µg/mL
2,CC(C)=NNc1nc(-c2ccc(Cl)cc2Cl)cs1,2 µg/mL
3,C=CCC/C(C)=N/Nc1nc(-c2ccc(Cl)cc2Cl)cs1,4 µg/mL
4,COC1=CC(=O)C[C@@H](C)[C@]12Oc1c(Cl)c(OC)cc(OC)c1C2=O [GRISEOFULVIN],4 µg/mL
5,OC(Cn1cncn1)(Cn1cncn1)c1ccc(F)cc1F [FLUCONAZOLE],4 µg/mL

# Tested on: Enterobacter sp.
# Experiment: Antibacterial activity against Enterobacter spp. assessed as growth inhibition after 18 to 22 hrs by broth microdilution method
# Format: functional
# Settings: not given
# Procedure, shortened: (§2)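 Bacterial isolates subcultured for purity, identified conventionally. Broth microdilution per NCCLS in Mueller-Hinton II broth; plates with growth control (no compound) and medium-only control, incubated 18-22 h at 35 °C. MIC taken as lowest concentration giving complete growth inhibition by unaided eye.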
row,Compound,MIC
1,CC(C)(O/N=C(\C(=O)N[C@@H]1C(=O)N2C(C(=O)[O-])=C(C[n+]3ccccc3)CS[C@H]12)c1csc(N)n1)C(=O)O [CEFTAZIDIME],8 µg/mL
2,C=CCC/C(C)=N/Nc1nc(-c2ccc(OC)cc2OC)cs1,> 256 µg/mL
3,CC(C)=NNc1nc(-c2ccc(Cl)cc2Cl)cs1,> 256 µg/mL
4,C=CCC/C(C)=N/Nc1nc(-c2ccc(Cl)cc2Cl)cs1,> 256 µg/mL

# Tested on: [Candida] sake
# Experiment: Anticandida activity against Candida sake clinical isolate assessed as growth inhibition after 24 hrs by broth microdilution method
# Format: functional
# Settings: Fermentozyma sake
# Procedure, shortened: as §1
row,Compound,MIC
1,C=CCC/C(C)=N/Nc1nc(-c2ccc(OC)cc2OC)cs1,256 µg/mL
2,CC(C)=NNc1nc(-c2ccc(Cl)cc2Cl)cs1,8 µg/mL
3,C=CCC/C(C)=N/Nc1nc(-c2ccc(Cl)cc2Cl)cs1,256 µg/mL
4,COC1=CC(=O)C[C@@H](C)[C@]12Oc1c(Cl)c(OC)cc(OC)c1C2=O [GRISEOFULVIN],8 µg/mL
5,OC(Cn1cncn1)(Cn1cncn1)c1ccc(F)cc1F [FLUCONAZOLE],4 µg/mL

# Tested on: Candida parapsilosis
# Experiment: Anticandida activity against Candida parapsilosis clinical isolate assessed as growth inhibition after 24 hrs by broth microdilution method
# Format: functional
# Settings: Lodderomyces parapsilosis
# Procedure, shortened: as §1
row,Compound,MIC
1,C=CCC/C(C)=N/Nc1nc(-c2ccc(OC)cc2OC)cs1,256 µg/mL
2,CC(C)=NNc1nc(-c2ccc(Cl)cc2Cl)cs1,8 µg/mL
3,C=CCC/C(C)=N/Nc1nc(-c2ccc(Cl)cc2Cl)cs1,256 µg/mL
4,COC1=CC(=O)C[C@@H](C)[C@]12Oc1c(Cl)c(OC)cc(OC)c1C2=O [GRISEOFULVIN],8 µg/mL
5,OC(Cn1cncn1)(Cn1cncn1)c1ccc(F)cc1F [FLUCONAZOLE],4 µg/mL

# Tested on: Escherichia coli
# Experiment: Antibacterial activity against Escherichia coli assessed as growth inhibition after 18 to 22 hrs by broth microdilution method
# Format: functional
# Settings: not given
# Procedure, shortened: as §2
row,Compound,MIC
1,CC(C)(O/N=C(\C(=O)N[C@@H]1C(=O)N2C(C(=O)[O-])=C(C[n+]3ccccc3)CS[C@H]12)c1csc(N)n1)C(=O)O [CEFTAZIDIME],4 µg/mL
2,C=CCC/C(C)=N/Nc1nc(-c2ccc(OC)cc2OC)cs1,> 256 µg/mL
3,CC(C)=NNc1nc(-c2ccc(Cl)cc2Cl)cs1,> 256 µg/mL
4,C=CCC/C(C)=N/Nc1nc(-c2ccc(Cl)cc2Cl)cs1,> 256 µg/mL

# Tested on: Candida albicans
# Experiment: Anticandida activity against Candida albicans clinical isolate assessed as growth inhibition after 24 hrs by broth microdilution method
# Format: functional
# Settings: not given
# Procedure, shortened: as §1
row,Compound,MIC
1,C=CCC/C(C)=N/Nc1nc(-c2ccc(OC)cc2OC)cs1,64 µg/mL
2,CC(C)=NNc1nc(-c2ccc(Cl)cc2Cl)cs1,2 µg/mL
3,C=CCC/C(C)=N/Nc1nc(-c2ccc(Cl)cc2Cl)cs1,2 µg/mL
4,COC1=CC(=O)C[C@@H](C)[C@]12Oc1c(Cl)c(OC)cc(OC)c1C2=O [GRISEOFULVIN],4 µg/mL
5,OC(Cn1cncn1)(Cn1cncn1)c1ccc(F)cc1F [FLUCONAZOLE],4 µg/mL

# Tested on: Pichia kudriavzevii
# Experiment: Anticandida activity against Candida krusei clinical isolate assessed as growth inhibition after 24 hrs by broth microdilution method
# Format: functional
# Settings: not given
# Procedure, shortened: as §1
row,Compound,MIC
1,C=CCC/C(C)=N/Nc1nc(-c2ccc(OC)cc2OC)cs1,256 µg/mL
2,CC(C)=NNc1nc(-c2ccc(Cl)cc2Cl)cs1,8 µg/mL
3,C=CCC/C(C)=N/Nc1nc(-c2ccc(Cl)cc2Cl)cs1,8 µg/mL
4,COC1=CC(=O)C[C@@H](C)[C@]12Oc1c(Cl)c(OC)cc(OC)c1C2=O [GRISEOFULVIN],8 µg/mL
5,OC(Cn1cncn1)(Cn1cncn1)c1ccc(F)cc1F [FLUCONAZOLE],4 µg/mL

# Tested on: Staphylococcus aureus
# Experiment: Antibacterial activity against Staphylococcus aureus assessed as growth inhibition after 18 to 22 hrs by broth microdilution method
# Format: functional
# Settings: not given
# Procedure, shortened: as §2
row,Compound,MIC
1,CC(C)(O/N=C(\C(=O)N[C@@H]1C(=O)N2C(C(=O)[O-])=C(C[n+]3ccccc3)CS[C@H]12)c1csc(N)n1)C(=O)O [CEFTAZIDIME],2 µg/mL
2,C=CCC/C(C)=N/Nc1nc(-c2ccc(OC)cc2OC)cs1,> 256 µg/mL
3,CC(C)=NNc1nc(-c2ccc(Cl)cc2Cl)cs1,> 256 µg/mL
4,C=CCC/C(C)=N/Nc1nc(-c2ccc(Cl)cc2Cl)cs1,> 256 µg/mL

# Tested on: Proteus mirabilis
# Experiment: Antibacterial activity against Proteus mirabilis assessed as growth inhibition after 18 to 22 hrs by broth microdilution method
# Format: functional
# Settings: not given
# Procedure, shortened: as §2
row,Compound,MIC
1,CC(C)(O/N=C(\C(=O)N[C@@H]1C(=O)N2C(C(=O)[O-])=C(C[n+]3ccccc3)CS[C@H]12)c1csc(N)n1)C(=O)O [CEFTAZIDIME],8 µg/mL
2,C=CCC/C(C)=N/Nc1nc(-c2ccc(OC)cc2OC)cs1,> 256 µg/mL
3,CC(C)=NNc1nc(-c2ccc(Cl)cc2Cl)cs1,> 256 µg/mL
4,C=CCC/C(C)=N/Nc1nc(-c2ccc(Cl)cc2Cl)cs1,> 256 µg/mL

# Tested on: Candida tropicalis
# Experiment: Anticandida activity against Candida tropicalis clinical isolate assessed as growth inhibition after 24 hrs by broth microdilution method
# Format: functional
# Settings: not given
# Procedure, shortened: as §1
row,Compound,MIC
1,C=CCC/C(C)=N/Nc1nc(-c2ccc(OC)cc2OC)cs1,256 µg/mL
2,CC(C)=NNc1nc(-c2ccc(Cl)cc2Cl)cs1,4 µg/mL
3,C=CCC/C(C)=N/Nc1nc(-c2ccc(Cl)cc2Cl)cs1,8 µg/mL
4,COC1=CC(=O)C[C@@H](C)[C@]12Oc1c(Cl)c(OC)cc(OC)c1C2=O [GRISEOFULVIN],8 µg/mL
5,OC(Cn1cncn1)(Cn1cncn1)c1ccc(F)cc1F [FLUCONAZOLE],4 µg/mL

# Tested on: Klebsiella oxytoca
# Experiment: Antibacterial activity against Klebsiella oxytoca assessed as growth inhibition after 18 to 22 hrs by broth microdilution method
# Format: functional
# Settings: not given
# Procedure, shortened: as §2
row,Compound,MIC
1,CC(C)(O/N=C(\C(=O)N[C@@H]1C(=O)N2C(C(=O)[O-])=C(C[n+]3ccccc3)CS[C@H]12)c1csc(N)n1)C(=O)O [CEFTAZIDIME],8 µg/mL
2,C=CCC/C(C)=N/Nc1nc(-c2ccc(OC)cc2OC)cs1,> 256 µg/mL
3,CC(C)=NNc1nc(-c2ccc(Cl)cc2Cl)cs1,> 256 µg/mL
4,C=CCC/C(C)=N/Nc1nc(-c2ccc(Cl)cc2Cl)cs1,> 256 µg/mL

# Tested on: Enterococcus faecalis
# Experiment: Antibacterial activity against […] assessed as growth inhibition after 18 to 22 hrs by broth microdilution method
# Format: functional
# Settings: not given
# Procedure, shortened: as §2
row,Compound,MIC
1,CC(C)(O/N=C(\C(=O)N[C@@H]1C(=O)N2C(C(=O)[O-])=C(C[n+]3ccccc3)CS[C@H]12)c1csc(N)n1)C(=O)O [CEFTAZIDIME],4 µg/mL
2,C=CCC/C(C)=N/Nc1nc(-c2ccc(OC)cc2OC)cs1,> 256 µg/mL
3,CC(C)=NNc1nc(-c2ccc(Cl)cc2Cl)cs1,> 256 µg/mL
4,C=CCC/C(C)=N/Nc1nc(-c2ccc(Cl)cc2Cl)cs1,> 256 µg/mL

# Tested on: Streptococcus alpha-hemolyticus
# Experiment: Antibacterial activity against Streptococcus alpha-hemolyticus assessed as growth inhibition after 18 to 22 hrs by broth microdilution method
# Settings: not given
row,Compound,MIC
1,CC(C)(O/N=C(\C(=O)N[C@@H]1C(=O)N2C(C(=O)[O-])=C(C[n+]3ccccc3)CS[C@H]12)c1csc(N)n1)C(=O)O [CEFTAZIDIME],4 µg/mL
2,C=CCC/C(C)=N/Nc1nc(-c2ccc(OC)cc2OC)cs1,> 256 µg/mL
3,CC(C)=NNc1nc(-c2ccc(Cl)cc2Cl)cs1,> 256 µg/mL
4,C=CCC/C(C)=N/Nc1nc(-c2ccc(Cl)cc2Cl)cs1,> 256 µg/mL

# Tested on: Staphylococcus warneri
# Experiment: Antibacterial activity against Staphylococcus warneri assessed as growth inhibition after 18 to 22 hrs by broth microdilution method
# Format: functional
# Settings: not given
# Procedure, shortened: as §2
row,Compound,MIC
1,CC(C)(O/N=C(\C(=O)N[C@@H]1C(=O)N2C(C(=O)[O-])=C(C[n+]3ccccc3)CS[C@H]12)c1csc(N)n1)C(=O)O [CEFTAZIDIME],4 µg/mL
2,C=CCC/C(C)=N/Nc1nc(-c2ccc(OC)cc2OC)cs1,> 256 µg/mL
3,CC(C)=NNc1nc(-c2ccc(Cl)cc2Cl)cs1,> 256 µg/mL
4,C=CCC/C(C)=N/Nc1nc(-c2ccc(Cl)cc2Cl)cs1,> 256 µg/mL
